Test system: MS2 coat protein
Test: apparent Kd, MS2 coat protein; higher = weaker binding; RNA-MaP array; FMN 200 µM where present
Summary of the method: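 Green signal from SNAP-549-labelled MS2 coat protein was normalised to red-channel RNA signal and to the median Fmax of control clusters. The protein was titrated from 0.7 or 1.5 nM, doubling to 3 µM, without and then with constant ligand, over designs transcribed by stalled E. coli RNA polymerase on Illumina sequencing-chip clusters, in 100 mM Tris-HCl pH 7.5, 80 mM KCl, 4 mM MgCl2, BSA, DTT, yeast tRNA and Tween-20. The apparent Kd is the median of filtered per-cluster binding-curve fits.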

[1] = designed as: ON switch for flavin mononucleotide, no ligand
[2] = ligand present: flavin mononucleotide, designed as: ON switch for flavin mononucleotide
[3] = designed as: OFF switch for flavin mononucleotide, no ligand
[4] = ligand present: flavin mononucleotide, designed as: OFF switch for flavin mononucleotide

| Sequence | apparent Kd [1] [nM] | apparent Kd [2] [nM] | apparent Kd [3] [nM] | apparent Kd [4] [nM] |
| --- | --- | --- | --- | --- |
| AGGUCAACCACAGGAUAUGGCUAGCAUAGCUAGCCAGAAGGGUGGUCAUUUCCAUGUAAAUACAUGAGGAUCACCCAUGUAUCC | 126 | 41.1 | – | – |
| AGGUCAACCACAGGAUAUGGCUAGCAUAGCUAGCCAGAAGGGUGGUCGUUGCCAUGUACAUACAUGAGGAUCACCCAUGUAUCC | 179 | 54.7 | – | – |
| AGGUCGGGAUAAGGGCAUUCGACUCAGGAUAUGGGAGGUUUACAUGAGGAUCACCCAUGUUUCACCCAGAAGGGAGUUCAAACU | 7.59 | 5.84 | – | – |
| AGGUGUAGAGGAUAUUUAUUCUUCCACAUGAGGAUCACCCAUGUCCCGGUCACCAGGGACGGAGAAGGCUACACCA | – | – | 77 | 88.3 |
| AGUAAAGGCCUGAGGUGUCCGAACAUGAGGAUCACCCAUGUAGAGGAUAUAGGUGGAAGUGACGCCUAGAAGGCUACGUGUCAU | – | – | 8.8 | 11 |
| AGUAACAGAGGAUAUACUAUUUUAUGUGUUUGUUAUUUUAAACAUGAGGAUCACCCAUGUAGAAGGCUGAAUAA | – | – | 21.8 | 24.1 |
| AGUAACAGAGGAUAUACUAUUUUAUGUGUUUGUUAUUUUGAACAUGAGGAUCACCCAUGUAGAAGGCUGAAUAA | – | – | 25 | 26 |
| AGUAACAUACUCAACAUGAGGAUCACCCAUGUACUCUCUUGUAAGGAUAUACAUUCGUAUUGAUAGUAGAAGGUACCAAUUAAG | 53.5 | 57.4 | – | – |
| AGUACCAUGUAGAAGGGAUAUCUCAAAGAGAUAUCAGGAUAUACAUGAGGAUCACCCAUGUAAAUGUACUCCAGGAAACUGGAA | – | – | 19.8 | 55.3 |
| AGUAGAUCAGGAUAUACAUGAAAGAUCAAAAUGUCCAAUCUACAUGAGGAUCACCCAUGUAGAAGGGAUCUACA | – | – | 17.1 | 23 |
| AGUAGGCAGUGAGGAUAUGUACUUGUAACGGUACAUGAGGAUCACCCAUGUGGUGGGAGUGGAGGACAGAAGGCACCGUUUGGG | 114 | 66.6 | – | – |
| AGUAUGUUUGAGAAGGUGAAGUGGAAACAUGAGGAUCACCCAUGUAUUAGGAAGCCUGGUUUUGUCAAGGAUAUCGGGUAUACA | 19.8 | 16.1 | – | – |
| AGUAUUGUAGGGUAUCCAACAUGAGGAUCACCCAUGUACCAGAGAAGGACCCAGGCAUUGCUUGGGUAGGAUAUCUGCGCAUCA | – | – | 18.4 | 193 |
| AGUCAUACAGGAUAUACAUGAGGAUCACCCAUGUUUAUCCUACAUGGGUGAUCCUCAUGUAGAAGGGUAUGACA | – | – | 11.2 | 9.45 |
| AGUCGGAGCAGAGGAUAUACAUGAGGAUCACCCAUGUAAUAAAGUGAAGACUGGAAACAGUCAAUGUAGAAGGCUGCUCCGACA | – | – | 27.2 | 210 |
| AGUCGGAGCAGAGGAUAUACAUGAGGAUCACCCAUGUAAUAAAGUGAAGCCUGGAAACAGGUAAUGUAGAAGGCUGCUCCGACA | – | – | 11 | 84.7 |
| AGUCGGCGAGGAUAUACAUGAGGAUCACCCAUGUGAGAGAUAAAAGUGAGUUAGACAAGUAGAAGGCGCUGACA | – | – | 59.7 | 469 |
| AGUCUGCGAGGAUAUACAUGAGGAUCACCCAUGUGCGAAGAACUAGUGAGGUCGAUUGGUAGAAGGCGCGGACA | – | – | 297 | 30.3 |
| AGUGCCUCGAGAGGAUAUUACAUGAGGAUCACCCAUGUAACAGAGGUGGAAACACCUCUGAAAUGUAAGAAGGCUCGAGGCACA | – | – | 19.2 | 31.2 |
| AGUGGGCUAGGAUAUCGAUGAACUCACAUGAGGAUCACCCAUGUGUCUUCGGUGGGCUCACGAGAAGGAGUAAGUU | – | – | 17.6 | 23.2 |
| AGUGUCAUCGAGAAGGCCUCAACAUGAGGAUCACCCAUGUUGAAAAGUGGGAGGAUAUCGAUGAUACAGCUACGUUUCGUAGCA | 9.79 | 4.98 | – | – |
| AGUGUCAUCGAGAAGGCCUCAACAUGAGGAUCACCCAUGUUGCAAAAUGGGAGGAUAUCGAUGAUACAGCUACGUUUCGUAGCA | 15.3 | 5.21 | – | – |
| AGUGUCAUCGAGAAGGCCUCAACAUGAGGAUCACCCAUGUUGCAAAAUGGGAGGAUAUCGCGCGUUCAAAAACGUUUCGUAGCA | 42.3 | 17.6 | – | – |
